Source: ChEMBL document CHEMBL1140738, “New trisubstituted 1,2,4-triazole derivatives as potent ghrelin receptor antagonists. 3. Synthesis and pharmacological in vitro and in vivo evaluations” (J Med Chem, 2008)
Calls of active or inactive are those of the source. The calls are words filed in the database; no cut-off is given here. Where a SMILES comes first, the peptide text is derived from it. [ ]: non-standard residue; d: D form. dTrp(2-Me) = Cc1[nH]c2ccccc2c1C[C@@H](N)C(=O)O

Legend:
[1] = biological target: T1, Growth hormone secretagogue receptor type 1 (Homo sapiens, UniProt Q92847); assay: Agonist activity at GHSR1a expressed in CHO cells assessed as accumulation of intracellular calcium level at 10 uM relative to ghrelin; format: functional, cell-based
T1 sequence (Q92847 whole entry): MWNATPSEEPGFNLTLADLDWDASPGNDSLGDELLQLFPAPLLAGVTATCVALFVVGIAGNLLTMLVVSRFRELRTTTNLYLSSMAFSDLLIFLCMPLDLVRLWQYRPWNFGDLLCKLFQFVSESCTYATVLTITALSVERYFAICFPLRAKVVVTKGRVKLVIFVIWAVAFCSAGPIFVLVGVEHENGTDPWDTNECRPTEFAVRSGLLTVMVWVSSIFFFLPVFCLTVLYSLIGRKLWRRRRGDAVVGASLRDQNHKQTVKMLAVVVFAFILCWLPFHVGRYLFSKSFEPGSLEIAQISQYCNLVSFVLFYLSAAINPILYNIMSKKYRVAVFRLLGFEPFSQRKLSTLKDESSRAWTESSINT
Summary of the method: (§1)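 CHO cells transiently expressing GHS-R1a; intracellular Ca2+ accumulation read as fluorescence output. Increasing agonist concentrations were tested for dose-response; single-point activation at 10^-5 M is expressed as percent of the maximal response to ghrelin at 10^-7 M (100%).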

[2] = biological target: T1, Growth hormone secretagogue receptor type 1; assay: Displacement of 125I]-His9-ghrelin from human GHSR1a expressed in LLCPK1 cells; format: cell-based, LLC-PK1
Summary of the method: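 Competition binding with membranes from LLC PK-1 cells transiently transfected with human GHS-R1a, incubated with 125I-His9-ghrelin and increasing concentrations of compound.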

Rattus norvegicus [3] = assay: Inhibition of hexarelin induced food intake per 100 gm of body weight in rat at 80 ug/kg, sc after 2 hrs; format: functional
Summary of the method: (§2)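 Rats dosed subcutaneously with compound (160 µg/kg alone, or graded 20, 80, 160, 320 µg/kg) with or without hexarelin 80 µg/kg sc. Cumulative food intake at 2 and 6 h expressed as g food per 100 g body weight; % variation versus hexarelin at 6 h = 100 × (compound+hexarelin − hexarelin)/hexarelin.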

Rattus norvegicus [4] = assay: Inhibition of hexarelin induced food intake per 100 gm of body weight in rat at 80 ug/kg, sc after 6 hrs; format: functional; summary of the method: as §2
Rattus norvegicus [5] = assay: Inhibition of hexarelin induced food intake in rat at 20 ug/kg, sc; format: functional
[6] = biological target: T1, Growth hormone secretagogue receptor type 1; assay: Antagonist activity at GHSR1a expressed in CHO cells assessed as inhibition of ghrelin induced accumulation of intracellular calcium; format: functional, cell-based
Summary of the method: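 Antagonism measured in CHO cells transiently transfected with GHS-R1a: ghrelin dose-response curves of [Ca2+]i accumulation (fluorescence) run in the presence of various concentrations of test compound.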

[7] = biological target: Substance-P receptor (Homo sapiens) (UniProt P25103); assay: Binding affinity at tachykinin 2 receptor at 10 uM
Sequence of Substance-P receptor (Homo sapiens) (P25103 whole entry): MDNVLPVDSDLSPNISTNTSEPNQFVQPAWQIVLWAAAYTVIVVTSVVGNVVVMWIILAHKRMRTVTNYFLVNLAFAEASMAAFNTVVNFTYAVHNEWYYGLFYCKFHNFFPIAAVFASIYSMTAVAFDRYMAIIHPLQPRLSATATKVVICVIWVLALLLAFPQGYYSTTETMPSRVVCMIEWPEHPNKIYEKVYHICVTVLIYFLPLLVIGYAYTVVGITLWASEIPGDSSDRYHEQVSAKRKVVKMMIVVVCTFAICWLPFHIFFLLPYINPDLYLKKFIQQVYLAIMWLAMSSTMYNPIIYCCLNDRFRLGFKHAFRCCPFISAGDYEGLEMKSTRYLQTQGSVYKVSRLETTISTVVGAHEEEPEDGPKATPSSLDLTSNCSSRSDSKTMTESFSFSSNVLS

[8] = biological target: Motilin receptor (Homo sapiens) (UniProt O43193); assay: Binding affinity at motilin receptor at 10 uM
Sequence of Motilin receptor (Homo sapiens) (O43193 whole entry): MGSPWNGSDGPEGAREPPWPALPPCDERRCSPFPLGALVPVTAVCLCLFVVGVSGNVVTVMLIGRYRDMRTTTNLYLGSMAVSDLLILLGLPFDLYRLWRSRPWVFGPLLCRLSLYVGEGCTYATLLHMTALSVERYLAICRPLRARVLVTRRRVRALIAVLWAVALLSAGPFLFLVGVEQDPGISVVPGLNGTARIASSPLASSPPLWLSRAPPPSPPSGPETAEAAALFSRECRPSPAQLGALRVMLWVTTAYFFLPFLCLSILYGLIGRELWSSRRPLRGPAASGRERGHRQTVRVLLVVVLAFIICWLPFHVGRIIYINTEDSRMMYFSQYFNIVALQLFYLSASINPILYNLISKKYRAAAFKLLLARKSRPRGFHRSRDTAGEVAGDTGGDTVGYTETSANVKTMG

Rattus norvegicus [9] = assay: Effect on growth hormone secretion at 160 ug/kg, sc; format: functional
Summary of the method: (§3)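 Infant rats given sc injection of compound at 160 µg/kg and/or hexarelin at 80 µg/kg; plasma rat GH measured (ng/mL).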

Rattus norvegicus [10] = assay: Inhibition of hexarelin induced food intake per 100 gm of body weight in rat at 320 ug/kg, sc after 6 hrs; format: functional; summary of the method: as §2
Rattus norvegicus [11] = assay: Inhibition of hexarelin induced food intake per 100 gm of body weight in rat at 20 ug/kg, sc after 2 hrs; format: functional; summary of the method: as §2
Rattus norvegicus [12] = assay: Inhibition of hexarelin induced food intake per 100 gm of body weight in rat at 320 ug/kg, sc after 2 hrs; format: functional; summary of the method: as §2
Rattus norvegicus [13] = assay: Effect on growth hormone secretion in infant rat at 80 ug/kg, sc at 160 ug/kg, sc in presence of hexarelin; format: functional; summary of the method: as §3
Rattus norvegicus [14] = assay: Inhibition of hexarelin induced food intake per 100 gm of body weight in rat at 20 ug/kg, sc after 6 hrs; format: functional; summary of the method: as §2
Rattus norvegicus [15] = assay: Inhibition of hexarelin induced food intake per 100 gm of body weight in rat at 160 ug/kg, sc after 6 hrs; format: functional; summary of the method: as §2
Rattus norvegicus [16] = assay: Inhibition of hexarelin induced food intake in rat at 80 ug/kg, sc; format: functional
[17] = biological target: Vasopressin V1a receptor (Homo sapiens) (UniProt P37288); assay: Binding affinity at vasopressin 1a receptor at 10 uM
Sequence of Vasopressin V1a receptor (Homo sapiens) (P37288 whole entry, looked up): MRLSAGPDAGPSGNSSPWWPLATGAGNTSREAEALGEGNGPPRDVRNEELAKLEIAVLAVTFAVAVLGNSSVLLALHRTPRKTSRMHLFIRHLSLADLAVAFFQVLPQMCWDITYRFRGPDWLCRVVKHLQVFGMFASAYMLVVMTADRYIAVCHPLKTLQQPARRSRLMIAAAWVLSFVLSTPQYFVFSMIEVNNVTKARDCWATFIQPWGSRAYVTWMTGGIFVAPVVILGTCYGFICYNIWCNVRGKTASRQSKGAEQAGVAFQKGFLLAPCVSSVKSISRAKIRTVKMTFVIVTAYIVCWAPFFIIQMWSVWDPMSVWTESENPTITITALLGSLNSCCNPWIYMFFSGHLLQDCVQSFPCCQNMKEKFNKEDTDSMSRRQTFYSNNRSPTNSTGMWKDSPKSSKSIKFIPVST

Rattus norvegicus [18] = assay: Inhibition of hexarelin induced food intake per 100 gm of body weight in rat at 160 ug/kg, sc after 2 hrs; format: functional; summary of the method: as §2
[19] = biological target: T2, Cholecystokinin receptor type A (Homo sapiens) (UniProt P32238); assay: Binding affinity at CCK1 receptor at 10 uM
T2 sequence (whole entry): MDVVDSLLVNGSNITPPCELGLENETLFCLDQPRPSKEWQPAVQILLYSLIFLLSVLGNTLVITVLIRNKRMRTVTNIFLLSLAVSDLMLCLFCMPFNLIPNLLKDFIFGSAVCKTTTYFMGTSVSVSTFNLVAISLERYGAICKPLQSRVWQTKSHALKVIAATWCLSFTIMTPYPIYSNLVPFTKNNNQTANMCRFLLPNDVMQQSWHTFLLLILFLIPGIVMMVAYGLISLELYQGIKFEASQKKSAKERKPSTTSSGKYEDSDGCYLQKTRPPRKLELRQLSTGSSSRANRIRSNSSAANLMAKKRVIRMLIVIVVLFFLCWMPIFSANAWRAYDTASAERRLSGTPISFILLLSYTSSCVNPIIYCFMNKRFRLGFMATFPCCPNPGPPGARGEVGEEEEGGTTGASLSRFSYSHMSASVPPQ

[20] = biological target: T1, Growth hormone secretagogue receptor type 1; assay: Agonist activity at GHSR1a expressed in CHO cells assessed as accumulation of intracellular calcium level; format: functional, cell-based; summary of the method: as §1
Rattus norvegicus [21] = assay: Effect on food intake per 100 gm of body weight in rat at 80 ug/kg, sc after 2 hrs; format: functional; summary of the method: as §2
Rattus norvegicus [22] = assay: Effect on food intake per 100 gm of body weight in rat at 80 ug/kg, sc after 6 hrs; format: functional; summary of the method: as §2
Rattus norvegicus [23] = assay: Effect on growth hormone secretion in infant rat at 80 ug/kg, sc; format: functional; summary of the method: as §3

| Structure (SMILES) | Activity [1] [%] | IC50 [2] [µM] | Kb [6] [µM] | further results |
| --- | --- | --- | --- | --- |
| COc1ccc(Cn2c(CCc3ccccc3)nnc2[C@@H](Cc2c[nH]c3ccccc23)NCc2ccccc2)c(OC)c1 | 20 | > 1 | – | – |
| O=C(N[C@H](Cc1c[nH]c2ccccc12)c1nnc(CCc2c[nH]c3ccccc23)n1-c1ccccc1)c1ccccn1 | 0 | 0.16 | – | – |
| O=C(N[C@H](Cc1c[nH]c2ccccc12)c1nnc(CCc2ccccc2)n1-c1ccccc1)c1ccccn1 | 0 | 0.105 | – | – |
| COc1ccc(Cn2c(CCc3ccccc3)nnc2[C@@H](Cc2c[nH]c3ccccc23)NC(=O)CCc2cccnc2)cc1 | 5 | 0.177 | – | – |
| COc1ccc(Cn2c(CCc3c[nH]c4ccccc34)nnc2[C@@H](Cc2c[nH]c3ccccc23)NC(=O)Cc2ccncc2)cc1 | 3 | 0.076 | 0.01 | – |
| CCc1ccc(Cn2c(CCc3ccccc3)nnc2[C@@H](Cc2c[nH]c3ccccc23)NC(=O)c2ccncc2)cc1 | 0 | > 1 | – | – |
| CCc1ccc(Cn2c(CCc3ccccc3)nnc2[C@@H](Cc2c[nH]c3ccccc23)NC(=O)c2ccccn2)cc1 | 0 | 0.067 | 0.513 | – |
| Cc1[nH]c2ccccc2c1C[C@@H](NC(=O)[C@@H](N)Cc1c[nH]cn1)C(=O)N[C@@H](C)C(=O)N[C@@H](Cc1c[nH]c2ccccc12)C(=O)N[C@H](Cc1ccccc1)C(=O)N[C@@H](CCCCN)C(N)=O [EXAMORELIN] (H-H[dTrp(2-Me)]AW[dF]K-NH2) | – | – | – | Activity (Rattus norvegicus [21]): 1.06 g; Activity (Rattus norvegicus [22]): 1.45 g; Activity (Rattus norvegicus [23]): 253.82 ng/mL |
| COc1ccc(-n2c(CCc3ccccc3)nnc2[C@@H](Cc2c[nH]c3ccccc23)NC(=O)c2cnccn2)c(OC)c1 | 1 | 0.3 | – | – |
| O=C(Cc1ccccn1)N[C@H](Cc1c[nH]c2ccccc12)c1nnc(CCc2ccccc2)n1-c1ccccc1 | 0 | 0.7 | – | – |
| COc1ccc(Cn2c(CCc3c[nH]c4ccccc34)nnc2[C@@H](Cc2c[nH]c3ccccc23)NC(=O)C(C)(C)N)c(OC)c1 | 0 | 0.108 | 0.014 | – |
| CCc1ccc(Cn2c(CCc3ccccc3)nnc2[C@@H](Cc2c[nH]c3ccccc23)NC(=O)c2cnccn2)cc1 | 0 | 0.089 | 0.076 | – |
| CCc1ccc(Cn2c(CCc3ccccc3)nnc2[C@@H](Cc2c[nH]c3ccccc23)NC(=O)Cc2cccnc2)cc1 | 3 | 0.48 | – | – |
| CCc1ccc(-n2c(CCc3c[nH]c4ccccc34)nnc2[C@@H](Cc2c[nH]c3ccccc23)NC(=O)Cc2ccccn2)cc1 | 0 | 0.096 | 0.034 | – |
| COc1ccc(Cn2c(CCc3c[nH]c4ccccc34)nnc2[C@@H](Cc2c[nH]c3ccccc23)NC(=O)[C@H]2CCCC[C@H]2N)c(OC)c1 | 4 | 0.14 | 0.14 | – |
| COc1ccc(Cn2c(CCc3ccccc3)nnc2[C@@H](Cc2c[nH]c3ccccc23)NC(=O)Cc2ccncc2)cc1 | 6 | 0.27 | – | – |
| COc1ccc(Cn2c(CCc3ccccc3)nnc2[C@@H](Cc2c[nH]c3ccccc23)NC(=O)c2ccncc2)cc1 | 0 | 0.22 | – | – |

Further lines, with some results ahead:

| Activity [1] [%] | IC50 [2] [µM] | Kb [6] [µM] | Structure (SMILES) | further results |
| --- | --- | --- | --- | --- |
| 0 | 0.0011 | 0.025 | COc1ccc(Cn2c(CCc3ccccc3)nnc2[C@@H](Cc2c[nH]c3ccccc23)NC(=O)c2ccccn2)c(OC)c1 | Activity (Rattus norvegicus [3]): 0.02 g; Activity (Rattus norvegicus [4]): 0.02 g; inhibition in vivo at 0.02 mg/kg (Rattus norvegicus [5]): -44%; Activity [7]: Active; Activity [8]: Active; Activity (Rattus norvegicus [9]): 13.06 ng/mL; Activity (Rattus norvegicus [10]): 1.23 g; Activity (Rattus norvegicus [11]): 0.56 g; Activity (Rattus norvegicus [12]): 1.23 g; Activity (Rattus norvegicus [13]): 138.39 ng/mL; Activity (Rattus norvegicus [14]): 0.56 g; Activity (Rattus norvegicus [15]): 0.21 g; inhibition in vivo at 0.08 mg/kg (Rattus norvegicus [16]): -98%; Activity [17]: Active; Activity (Rattus norvegicus [18]): 0.21 g; Activity [19]: Active |
| 0 | 0.06 | 0.017 | COc1ccc(Cn2c(CCc3ccccc3)nnc2[C@@H](Cc2c[nH]c3ccccc23)NC(=O)C(C)(C)N)c(OC)c1 | – |
| 0 | 0.0185 | 0.097 | COc1ccc(Cn2c(CCc3c[nH]c4ccccc34)nnc2[C@@H](Cc2c[nH]c3ccccc23)NC(=O)c2cnccn2)c(OC)c1 | Activity (Rattus norvegicus [3]): 0.23 g; Activity (Rattus norvegicus [4]): 0.23 g; Activity (Rattus norvegicus [9]): 15.32 ng/mL; Activity (Rattus norvegicus [10]): 0.21 g; Activity (Rattus norvegicus [11]): 0.66 g; Activity (Rattus norvegicus [12]): 0.2 g; Activity (Rattus norvegicus [13]): 173.61 ng/mL; Activity (Rattus norvegicus [14]): 0.66 g; inhibition in vivo at 0.02 mg/kg (Rattus norvegicus [14]; Rattus norvegicus, sc, 6 h): 47%; Activity (Rattus norvegicus [15]): 0.31 g; Activity (Rattus norvegicus [18]): 0.29 g |
| 0 | 0.058 | 0.093 | COc1ccc(Cn2c(CCc3ccccc3)nnc2[C@@H](Cc2c[nH]c3ccccc23)NC(=O)c2ccncc2)c(OC)c1 | – |
| 31 | 0.0118 | – | COc1ccc(Cn2c(CCc3ccccc3)nnc2[C@@H](Cc2c[nH]c3ccccc23)NC(=O)c2ccccc2)c(OC)c1 | EC50 [20]: 0.016 µM |
| – | 0.0006 | – | COc1ccc(Cn2c(CCc3c[nH]c4ccccc34)nnc2[C@@H](Cc2c[nH]c3ccccc23)NC(=O)C2CCNCC2)cc1 | EC50 [20]: 0.0016 µM |
| 0 | 0.0019 | 0.102 | COc1ccc(Cn2c(CCc3c[nH]c4ccccc34)nnc2[C@@H](Cc2c[nH]c3ccccc23)NC(=O)c2ccccn2)cc1 | – |
| 6 | 0.003 | 0.006 | COc1ccc(Cn2c(CCc3ccccc3)nnc2[C@@H](Cc2c[nH]c3ccccc23)NC(=O)Cc2ccccn2)cc1 | – |
| 0 | 0.033 | 0.065 | COc1ccc(-n2c(CCc3ccccc3)nnc2[C@@H](Cc2c[nH]c3ccccc23)NC(=O)c2ccccn2)c(OC)c1 | – |
| 0 | 0.0018 | 0.019 | COc1ccc(Cn2c(CCc3c[nH]c4ccccc34)nnc2[C@@H](Cc2c[nH]c3ccccc23)NC(=O)c2ccccn2)c(OC)c1 | – |
| 0 | 0.0007 | 0.012 | COc1ccc(Cn2c(CCc3ccccc3)nnc2[C@@H](Cc2c[nH]c3ccccc23)NC(=O)c2ccccn2)cc1 | – |
| 3 | 0.029 | 0.093 | COc1ccc(Cn2c(CCc3ccccc3)nnc2[C@@H](Cc2c[nH]c3ccccc23)NC(=O)Cc2cccnc2)cc1 | – |
| 0 | 0.051 | 0.124 | CCc1ccc(Cn2c(CCc3ccccc3)nnc2[C@@H](Cc2c[nH]c3ccccc23)NC(=O)Cc2ccccn2)cc1 | – |
| 0 | 0.034 | 0.014 | COc1ccc(Cn2c(CCc3c[nH]c4ccccc34)nnc2[C@@H](Cc2c[nH]c3ccccc23)NC(=O)Cc2ccccn2)c(OC)c1 | – |
| 4 | 0.061 | 0.041 | O=C(Cc1ccccn1)N[C@H](Cc1c[nH]c2ccccc12)c1nnc(CCc2c[nH]c3ccccc23)n1Cc1ccccc1 | – |
| 0 | 0.049 | 0.129 | CCc1ccc(-n2c(CCc3c[nH]c4ccccc34)nnc2[C@@H](Cc2c[nH]c3ccccc23)NC(=O)c2ccccn2)cc1 | – |
| 0 | 0.011 | 0.005 | COc1ccc(Cn2c(CCc3ccccc3)nnc2[C@@H](Cc2c[nH]c3ccccc23)NC(=O)C(C)(C)N)cc1 | Activity (Rattus norvegicus [9]): 5.28 ng/mL; Activity (Rattus norvegicus [13]): 220.52 ng/mL |
